Test results: ChEMBL document CHEMBL1140312, “Synthesis and biological evaluation of geminal disulfones as HIV-1 integrase inhibitors” (J Med Chem, 2005)

Columns and labels:
[1] = biological target: T1, Human immunodeficiency virus type 1 integrase (Human immunodeficiency virus 1, UniProt Q7ZJM1); assay: Inhibitory concentration against integration of HIV-1 Integrase
HeLa [2] = assay: Antiviral activity against human immuno deficiency virus type 1 in HeLa H1-JC.37 cells; format: functional, cell-based
Outline: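 HIV-1 focal infectivity assay in HeLa H1-JC.37 indicator cells (HeLa CD4 expressing human CCR5, naturally CXCR4). Foci immunostained with monoclonal antibody 22-6 at 1/800 and counted under a dissecting microscope at 30× to 100×. Plotted as percentage of no-drug control foci against inhibitor concentration; EC50 from best-fit line of linear portion; at least three separate experiments.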

[3] = biological target: T1, Human immunodeficiency virus type 1 integrase; assay: Inhibitory concentration against 3'processing of HIV-1 Integrase
HeLa [4] = assay: Cytotoxicity for HeLa H1-JC.37 cells using MTS assay; format: functional, cell-based; details: Homo sapiens
Outline: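 HeLa H1-JC.37 cell proliferation measured by MTS assay under manufacturer's recommended conditions. Data plotted as percentage of no-drug control against inhibitor concentration; IC50 for 50% inhibition of proliferation taken from best-fit line of linear portion of plot; at least two separate experiments.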

HeLa [5] = assay: Ratio of cytotoxicity for HeLa H1-JC.37 cells (IC50) to antiviral activity against HIV-1 (EC50); format: functional, Homo sapiens
Outline: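 Ratio of cytotoxic IC50 to antiviral EC50 in HeLa H1-JC.37 cells (HeLa CD4 expressing CCR5). EC50 came from an HIV-1 focal infectivity assay: mAb 22-6 (1/800) immunostaining, foci counted at 30× to 100×, best-fit linear portion of % no-drug control foci versus concentration, at least three experiments. IC50 came from an MTS proliferation assay, same fitting, at least two experiments.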

T1 sequence (Q7ZJM1 whole entry): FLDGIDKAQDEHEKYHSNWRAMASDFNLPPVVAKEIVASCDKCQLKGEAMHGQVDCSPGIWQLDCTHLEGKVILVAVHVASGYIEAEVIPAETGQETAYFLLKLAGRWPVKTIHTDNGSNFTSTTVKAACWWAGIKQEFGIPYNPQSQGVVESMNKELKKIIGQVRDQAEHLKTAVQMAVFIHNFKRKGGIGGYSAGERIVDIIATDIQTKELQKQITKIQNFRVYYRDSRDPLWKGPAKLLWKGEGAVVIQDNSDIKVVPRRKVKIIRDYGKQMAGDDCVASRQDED

| SMILES | IC50 [1] [µM] | EC50 (HeLa [2]) [µM] | IC50 [3] [µM] | IC50 (HeLa [4]) [µM] | Selectivity index (HeLa [5]) |
| --- | --- | --- | --- | --- | --- |
| COc1cc(/C=C/S(=O)(=O)CS(=O)(=O)/C=C/c2cc(O)c(O)c(OC)c2)cc(O)c1O | 50 | 1.3 | 50 | 29 | 22 |
| O=S(=O)(/C=C/c1cc(O)c(O)c(O)c1)CS(=O)(=O)/C=C/c1cc(O)c(O)c(O)c1 | 0.9 | 0.3 | 1.8 | 169 | 563 |
| O=S(=O)(/C=C/c1ccc(O)c(O)c1)CS(=O)(=O)/C=C/c1ccc(O)c(O)c1 | 5 | 2.4 | 4 | 187 | 78 |
| COc1cc(/C=C/S(=O)(=O)CS(=O)(=O)/C=C/c2ccccc2)cc(O)c1O | 80 | 4.5 | 80 | 19 | 4.3 |
| COc1cc(/C=C/S(=O)(=O)CS(=O)(=O)/C=C/c2ccc(C(C)=O)c(OC)c2)ccc1C(C)=O | > 1000 | – | > 1000 | – | – |
| O=C(O)C(=O)CC(=O)c1cc(OCc2ccccc2)cc(OCc2ccccc2)c1 | – | 0.78 | > 1000 | – | – |
| O=S(=O)(/C=C/c1ccc(OCc2ccccc2)c(OCc2ccccc2)c1)CS(=O)(=O)/C=C/c1ccc(OCc2ccccc2)c(OCc2ccccc2)c1 | 700 | – | 700 | – | – |
